Reference: ChEMBL document CHEMBL4406794, “N-(7-Cyano-6-(4-fluoro-3-(2-(3-(trifluoromethyl)phenyl)acetamido)phenoxy)benzo[d]thiazol-2-yl)cyclopropanecarboxamide (TAK-632) Analogues as Novel Necroptosis Inhibitors by Targeting Receptor-Interacting Protein Kinase 3 (RIPK3): Synthesis, Structure-Activity Relationships, and in Vivo Efficacy” (J Med Chem, 2019)
Calls of active or inactive are those of the source. The calls are words filed in the database; no cut-off is given here.

Experiments:
[1] = molecular target: T1, Receptor-interacting serine/threonine-protein kinase 3 (Homo sapiens, UniProt Q9Y572); assay: Inhibition of RIPK3 phosphorylation in human HT-29 cells assessed as reduction in TNFalpha/smac mimetic/Z-VAD-fmk-induced necrosome formation at 1 uM treated prior to TNFalpha/smac mimetic/Z-VAD-fmk stimulation and measured after 4 hrs by immunoprecipitation based assay; assay type: cell-based
Outline: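 HT-29 cells treated with 1 μM compound or DMSO for 4 h, then lysed in M2 buffer. Lysates immunoprecipitated overnight at 4 °C with anti-RIPK1 (1 μg) on protein A/G agarose. Bound proteins boiled off and resolved on 4–20% SDS gels, then immunoblotted.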

[2] = Cmax in Sprague-Dawley rat at 1 mg/kg, iv by LC-tandem mass spectrometry analysis; assay type: ADME, organism-based; parameters: dose 1 mg/kg, route intravenous; details: in vivo
Outline: (§1)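 Male Sprague-Dawley rats dosed once i.v. at 1 mg/kg or intragastrically at 5 mg/kg. Compound dissolved in 5% DMSO, 10% Tween 80, 75% physiological saline at 0.2 and 1 mg/mL. Blood taken at several time points, plasma spun at 4 °C, stored at -80 °C, assayed by LC/MS/MS. Parameters from individual animals by noncompartmental analysis.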

[3] = molecular target: Serine/threonine-protein kinase B-raf (Homo sapiens) (UniProt P15056); assay: Inhibition of wild-type human partial length BRAF (S429 to E741 residues) expressed in mammalian expression system assessed as enzyme remaining activity at 1000 nM by Kinomescan method relative to control
[4] = molecular target: Glycogen synthase kinase-3 beta (Homo sapiens) (UniProt P49841); assay: Inhibition of wild-type human full length GSK3B (M1 to T433 residues) expressed in mammalian expression system assessed as enzyme remaining activity at 1000 nM by Kinomescan method relative to control
[5] = molecular target: Fibroblast growth factor receptor 3 (Homo sapiens) (UniProt P22607); assay: Inhibition of wild-type human partial length FGFR3 (R442 to S771 residues) expressed in bacterial expression assessed as enzyme remaining activity at 1000 nM by Kinomescan method relative to control
[6] = molecular target: RAF proto-oncogene serine/threonine-protein kinase (Homo sapiens) (UniProt P04049); assay: Inhibition of wild-type human partial length RAF1 (I330 to T640 residues) expressed in bacterial expression system assessed as enzyme remaining activity at 1000 nM by Kinomescan method relative to control
[7] = molecular target: Platelet-derived growth factor receptor beta (Homo sapiens) (UniProt P09619); assay: Inhibition of wild-type human partial length PDGFRB (V582 to Y1009 residues) expressed in bacterial expression system assessed as enzyme remaining activity at 1000 nM by Kinomescan method relative to control
[8] = molecular target: Inhibitor of nuclear factor kappa-B kinase subunit beta (Homo sapiens) (UniProt O14920); assay: Inhibition of wild-type human full length IKK-beta (M1 to S756 residues) expressed in mammalian expression system assessed as enzyme remaining activity at 1000 nM by Kinomescan method relative to control
[9] = test system: Mus musculus; assay: (§2) Protection against TNFalpha/Z-VAD-fmk-induced C57BL/6J mouse model of systemic inflammatory response syndrome assessed as increase in body temperature at 5 to 50 mg/kg, po administered via gavage 2 hrs prior to Z-VAD-fmk addition for 15 mins followed by TNFalpha stimulation for 1 hr and subsequent Z-VAD-fmk addition meaured up to 50 hrs post TNFalpha stimulation by electric thermometer; assay type: functional, organism-based
Outline: (§3)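 Female C57BL/6 mice, fasted overnight, n=10 per group. Compound given by oral gavage at 5, 25 or 50 mg/kg 2 h before TNF. z-VAD-fmk 180 µg i.p., then 15 min later mTNF-α 400 µg/kg i.v. in endotoxin-free PBS, then a further 70 µg z-VAD-fmk i.p. 1 h later. Body temperature and survival followed, compared with vehicle by one-way ANOVA.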

[10] = molecular target: Cyclin-dependent kinase 2 (Homo sapiens) (UniProt P24941); assay: Inhibition of wild-type human full length CDK2 (M1 to L298 residues) expressed in bacterial expression system assessed as enzyme remaining activity at 1000 nM by Kinomescan method relative to control
[11] = molecular target: Proto-oncogene tyrosine-protein kinase Src (Homo sapiens) (UniProt P12931); assay: Inhibition of wild-type human partial length SRC (L240 to L536 residues) expressed in bacterial expression system assessed as enzyme remaining activity at 1000 nM by Kinomescan method relative to control
[12] = molecular target: Inhibitor of nuclear factor kappa-B kinase subunit alpha (Homo sapiens) (UniProt O15111); assay: Inhibition of wild-type human full length IKK-alpha (M1 to E745 residues) expressed in mammalian expression system assessed as enzyme remaining activity at 1000 nM by Kinomescan method relative to control
[13] = molecular target: Dual specificity mitogen-activated protein kinase kinase 2 (Homo sapiens) (UniProt P36507); assay: Inhibition of wild-type human full length MEK2 (M1 to V400 residues) expressed in mammalian expression system assessed as enzyme remaining activity at 1000 nM by Kinomescan method relative to control
[14] = Tmax in Sprague-Dawley rat at 1 mg/kg, iv by LC-tandem mass spectrometry analysis; assay type: ADME, organism-based; details: in vivo
Outline: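 Male Sprague-Dawley rats received compound iv (1 mg/kg) or intragastrically (5 mg/kg). The vehicle was 5% DMSO, 10% Tween 80 and 75% saline, at 0.2 or 1 mg/mL. Blood was sampled at several time points and centrifuged at 4 °C. Plasma was stored at -80 °C and analysed by LC/MS/MS. Parameters were derived by noncompartmental analysis of individual animal data.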

[15] = Half-life in Sprague-Dawley rat at 5 mg/kg, po by LC-tandem mass spectrometry analysis; assay type: ADME, organism-based; details: in vivo; outline: as §1
[16] = Half-life in Sprague-Dawley rat at 1 mg/kg, iv by LC-tandem mass spectrometry analysis; assay type: ADME, organism-based; details: in vivo; outline: as §1
[17] = molecular target: Cyclin-dependent kinase 7 (Homo sapiens) (UniProt P50613); assay: Inhibition of wild-type human full length CDK7 (M1 to L344 residues) expressed in mammalian expression system assessed as enzyme remaining activity at 1000 nM by Kinomescan method relative to control
[18] = Clearance in Sprague-Dawley rat at 1 mg/kg, iv by LC-tandem mass spectrometry analysis; assay type: ADME, organism-based; details: in vivo; outline: as §1
[19] = molecular target: T1, Receptor-interacting serine/threonine-protein kinase 3; assay: Inhibition of RIPK3 phosphorylation in TNFalpha/smac mimetic/Z-VAD-fmk stimulated human HT-29 cells at 1 uM treated prior to TNFalpha/smac mimetic/Z-VAD-fmk stimulation and measured after 2 to 4 hrs by SDS-PAGE based immunoblot assay; assay type: cell-based
[20] = molecular target: Mitogen-activated protein kinase 14 (Homo sapiens) (UniProt Q16539); assay: Inhibition of wild-type human full length p38-alpha (M1 to S360 residues) expressed in bacterial expression system assessed as enzyme remaining activity at 1000 nM by Kinomescan method relative to control
[21] = test system: Mus musculus; assay: as §2, with “mouse survial” for “body temperature”, “stimulation” for “stimulation by electric thermometer”; assay type: functional, organism-based; outline: as §3
[22] = Cmax in Sprague-Dawley rat at 5 mg/kg, po by LC-tandem mass spectrometry analysis; assay type: ADME, organism-based; parameters: dose 5 mg/kg, route oral; details: in vivo; outline: as §1
[23] = molecular target: Vascular endothelial growth factor receptor 2 (Homo sapiens) (UniProt P35968); assay: Inhibition of wild-type human partial length VEGFR2 (R787 to P1253 residues) expressed in mammalian expression system assessed as enzyme remaining activity at 1000 nM by Kinomescan method relative to control
Chain of Vascular endothelial growth factor receptor 2 (Homo sapiens) (P35968 whole entry, the tested form may be a part): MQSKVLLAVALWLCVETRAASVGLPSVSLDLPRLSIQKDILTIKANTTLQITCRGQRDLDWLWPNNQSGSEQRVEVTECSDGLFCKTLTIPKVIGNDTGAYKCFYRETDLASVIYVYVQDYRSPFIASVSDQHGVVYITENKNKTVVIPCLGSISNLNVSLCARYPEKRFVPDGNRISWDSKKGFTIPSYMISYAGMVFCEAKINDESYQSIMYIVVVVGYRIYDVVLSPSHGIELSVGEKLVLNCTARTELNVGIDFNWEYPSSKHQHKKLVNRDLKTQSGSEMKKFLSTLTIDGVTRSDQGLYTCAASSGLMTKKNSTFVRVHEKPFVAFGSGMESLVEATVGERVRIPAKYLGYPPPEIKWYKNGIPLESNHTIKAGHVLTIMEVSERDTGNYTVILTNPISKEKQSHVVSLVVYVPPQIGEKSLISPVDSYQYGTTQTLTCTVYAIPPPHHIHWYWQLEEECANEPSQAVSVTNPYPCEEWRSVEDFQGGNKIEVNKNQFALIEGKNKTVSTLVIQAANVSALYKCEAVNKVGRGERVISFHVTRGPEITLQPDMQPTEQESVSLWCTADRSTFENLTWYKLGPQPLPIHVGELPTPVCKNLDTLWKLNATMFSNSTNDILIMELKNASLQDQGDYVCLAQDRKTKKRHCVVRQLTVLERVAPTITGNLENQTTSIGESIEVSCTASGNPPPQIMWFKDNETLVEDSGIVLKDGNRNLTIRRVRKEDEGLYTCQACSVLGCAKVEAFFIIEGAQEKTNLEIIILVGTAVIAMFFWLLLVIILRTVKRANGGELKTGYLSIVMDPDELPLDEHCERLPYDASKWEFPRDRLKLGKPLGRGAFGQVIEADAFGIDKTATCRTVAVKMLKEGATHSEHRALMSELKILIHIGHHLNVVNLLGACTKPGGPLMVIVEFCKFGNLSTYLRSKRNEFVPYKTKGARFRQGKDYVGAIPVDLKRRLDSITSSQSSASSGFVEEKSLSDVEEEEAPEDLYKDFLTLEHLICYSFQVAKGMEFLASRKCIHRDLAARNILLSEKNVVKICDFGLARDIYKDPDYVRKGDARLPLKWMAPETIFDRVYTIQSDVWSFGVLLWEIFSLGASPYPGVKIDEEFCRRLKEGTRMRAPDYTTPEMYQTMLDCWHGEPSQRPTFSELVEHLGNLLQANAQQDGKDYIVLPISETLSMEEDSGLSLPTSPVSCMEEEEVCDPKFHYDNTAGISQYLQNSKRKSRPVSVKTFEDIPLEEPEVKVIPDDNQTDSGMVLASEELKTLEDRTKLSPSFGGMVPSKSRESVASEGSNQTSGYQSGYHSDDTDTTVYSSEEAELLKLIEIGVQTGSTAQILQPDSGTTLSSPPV

T1 sequence (Q9Y572 whole entry, looked up): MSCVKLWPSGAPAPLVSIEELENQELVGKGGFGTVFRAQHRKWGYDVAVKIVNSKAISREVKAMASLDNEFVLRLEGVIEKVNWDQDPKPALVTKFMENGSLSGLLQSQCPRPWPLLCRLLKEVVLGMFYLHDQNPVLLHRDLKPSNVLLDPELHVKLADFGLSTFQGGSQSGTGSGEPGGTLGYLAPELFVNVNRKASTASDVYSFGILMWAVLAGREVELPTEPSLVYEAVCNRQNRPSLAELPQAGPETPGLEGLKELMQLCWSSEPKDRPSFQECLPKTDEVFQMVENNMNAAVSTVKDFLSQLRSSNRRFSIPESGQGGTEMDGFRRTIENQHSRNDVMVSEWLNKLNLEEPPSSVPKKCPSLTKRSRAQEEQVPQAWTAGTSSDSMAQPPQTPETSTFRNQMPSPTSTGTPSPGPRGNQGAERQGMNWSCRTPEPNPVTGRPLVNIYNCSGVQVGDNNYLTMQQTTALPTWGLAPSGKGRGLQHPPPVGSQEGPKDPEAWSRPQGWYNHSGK
Chain of Inhibitor of nuclear factor kappa-B kinase subunit alpha (Homo sapiens) (O15111 whole entry, the tested form may be a part): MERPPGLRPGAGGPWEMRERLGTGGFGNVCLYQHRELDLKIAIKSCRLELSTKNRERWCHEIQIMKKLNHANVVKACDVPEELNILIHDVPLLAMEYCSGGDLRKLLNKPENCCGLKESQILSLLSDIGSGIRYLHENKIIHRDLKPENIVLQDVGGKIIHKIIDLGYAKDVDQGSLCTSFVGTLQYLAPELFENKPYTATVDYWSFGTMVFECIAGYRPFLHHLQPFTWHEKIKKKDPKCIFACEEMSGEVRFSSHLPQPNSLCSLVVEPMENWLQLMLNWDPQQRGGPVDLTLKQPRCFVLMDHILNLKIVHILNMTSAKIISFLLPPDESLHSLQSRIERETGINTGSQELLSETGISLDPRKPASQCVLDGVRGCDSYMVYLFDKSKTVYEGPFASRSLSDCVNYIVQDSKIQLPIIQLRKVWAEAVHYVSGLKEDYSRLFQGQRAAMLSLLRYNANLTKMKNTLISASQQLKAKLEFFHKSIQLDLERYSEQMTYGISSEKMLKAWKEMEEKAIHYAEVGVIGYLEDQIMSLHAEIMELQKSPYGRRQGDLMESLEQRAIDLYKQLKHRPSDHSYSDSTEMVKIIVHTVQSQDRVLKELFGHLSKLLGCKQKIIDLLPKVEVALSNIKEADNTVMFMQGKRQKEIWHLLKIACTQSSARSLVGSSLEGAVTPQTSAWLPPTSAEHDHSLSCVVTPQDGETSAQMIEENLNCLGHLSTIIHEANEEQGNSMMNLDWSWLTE
Chain of Fibroblast growth factor receptor 3 (Homo sapiens) (P22607 23-806 limits assumed): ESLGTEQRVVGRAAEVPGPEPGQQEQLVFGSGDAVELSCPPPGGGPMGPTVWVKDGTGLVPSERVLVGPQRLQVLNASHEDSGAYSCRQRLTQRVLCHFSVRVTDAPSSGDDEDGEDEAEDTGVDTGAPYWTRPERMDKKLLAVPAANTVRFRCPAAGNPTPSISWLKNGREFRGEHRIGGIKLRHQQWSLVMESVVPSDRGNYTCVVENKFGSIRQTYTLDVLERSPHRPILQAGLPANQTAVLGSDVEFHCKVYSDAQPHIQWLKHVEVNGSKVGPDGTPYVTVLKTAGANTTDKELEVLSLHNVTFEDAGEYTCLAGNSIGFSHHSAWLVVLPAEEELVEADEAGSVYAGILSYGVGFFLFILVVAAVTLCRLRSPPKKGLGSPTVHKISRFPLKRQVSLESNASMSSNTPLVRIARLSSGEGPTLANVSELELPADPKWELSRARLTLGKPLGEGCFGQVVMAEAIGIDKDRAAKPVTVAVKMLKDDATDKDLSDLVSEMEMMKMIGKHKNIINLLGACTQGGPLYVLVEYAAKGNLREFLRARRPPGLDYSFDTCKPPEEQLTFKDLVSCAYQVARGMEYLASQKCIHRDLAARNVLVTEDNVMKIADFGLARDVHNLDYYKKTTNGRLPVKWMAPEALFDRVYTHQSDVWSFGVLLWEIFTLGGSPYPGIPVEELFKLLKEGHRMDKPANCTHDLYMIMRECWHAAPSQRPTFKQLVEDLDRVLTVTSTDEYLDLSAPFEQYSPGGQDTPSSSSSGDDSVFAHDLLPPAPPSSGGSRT
Chain of Cyclin-dependent kinase 7 (Homo sapiens) (P50613 whole entry, the tested form may be a part): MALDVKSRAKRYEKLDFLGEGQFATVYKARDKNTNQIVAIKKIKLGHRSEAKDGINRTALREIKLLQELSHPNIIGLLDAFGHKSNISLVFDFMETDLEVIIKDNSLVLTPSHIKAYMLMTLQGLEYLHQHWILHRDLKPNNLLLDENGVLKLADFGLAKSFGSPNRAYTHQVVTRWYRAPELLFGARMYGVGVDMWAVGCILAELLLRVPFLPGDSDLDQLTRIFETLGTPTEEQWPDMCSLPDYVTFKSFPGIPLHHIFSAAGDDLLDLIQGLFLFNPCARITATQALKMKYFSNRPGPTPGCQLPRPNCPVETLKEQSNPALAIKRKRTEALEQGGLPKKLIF
Chain of Proto-oncogene tyrosine-protein kinase Src (Homo sapiens) (P12931 2-536 limits assumed): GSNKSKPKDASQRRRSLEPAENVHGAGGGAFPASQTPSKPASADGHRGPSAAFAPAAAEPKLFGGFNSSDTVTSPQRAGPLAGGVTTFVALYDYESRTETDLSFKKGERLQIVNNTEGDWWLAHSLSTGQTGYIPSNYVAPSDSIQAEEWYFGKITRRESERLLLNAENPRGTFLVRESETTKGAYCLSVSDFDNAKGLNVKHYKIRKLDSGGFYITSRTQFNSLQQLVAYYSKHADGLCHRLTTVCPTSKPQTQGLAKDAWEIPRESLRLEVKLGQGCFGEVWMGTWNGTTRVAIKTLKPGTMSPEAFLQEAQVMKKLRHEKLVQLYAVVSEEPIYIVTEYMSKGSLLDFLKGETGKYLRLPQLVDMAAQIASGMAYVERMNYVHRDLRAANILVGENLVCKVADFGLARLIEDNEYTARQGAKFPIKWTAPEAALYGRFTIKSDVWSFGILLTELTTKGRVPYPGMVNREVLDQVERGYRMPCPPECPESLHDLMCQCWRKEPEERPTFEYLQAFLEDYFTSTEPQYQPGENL
Chain of Serine/threonine-protein kinase B-raf (Homo sapiens) (P15056 whole entry, the tested form may be a part): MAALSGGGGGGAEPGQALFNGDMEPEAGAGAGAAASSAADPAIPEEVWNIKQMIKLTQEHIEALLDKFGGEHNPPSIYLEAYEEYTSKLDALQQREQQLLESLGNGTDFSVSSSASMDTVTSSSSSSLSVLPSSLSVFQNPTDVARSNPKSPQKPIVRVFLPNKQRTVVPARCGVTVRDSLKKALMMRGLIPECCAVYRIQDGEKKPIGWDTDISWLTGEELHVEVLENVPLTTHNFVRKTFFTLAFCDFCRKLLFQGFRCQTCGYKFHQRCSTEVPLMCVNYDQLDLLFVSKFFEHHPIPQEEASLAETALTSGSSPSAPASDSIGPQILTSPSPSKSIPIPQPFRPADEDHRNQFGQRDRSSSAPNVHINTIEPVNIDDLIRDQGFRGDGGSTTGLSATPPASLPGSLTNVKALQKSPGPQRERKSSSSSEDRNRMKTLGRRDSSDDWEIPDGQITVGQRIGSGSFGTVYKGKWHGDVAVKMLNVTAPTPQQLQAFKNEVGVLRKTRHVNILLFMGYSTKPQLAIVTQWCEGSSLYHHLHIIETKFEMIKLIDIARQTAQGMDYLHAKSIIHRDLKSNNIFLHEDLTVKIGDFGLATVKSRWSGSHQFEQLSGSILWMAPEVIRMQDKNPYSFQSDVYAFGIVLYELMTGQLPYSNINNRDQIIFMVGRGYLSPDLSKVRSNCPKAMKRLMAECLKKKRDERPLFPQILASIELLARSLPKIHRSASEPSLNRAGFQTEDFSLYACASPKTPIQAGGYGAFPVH

For O=C(Nc1cccc(Br)c1)Nc1cc(Oc2ccc3nc(NC(=O)C4CC4)sc3c2)ccc1F, the inhibition [1] was “Active”, the Cmax [2] was 4600 ng/mL and the Activity [3] was 3.6%. For the same compound, the Activity [4] was 100%, the Activity [5] was 62% and the Activity [6] was 13%. For the same compound, the Activity [7] was 0%, the Activity [8] was 97% and the Activity [9] was “Active”. It also gave an Activity [10] of 93%, an Activity [11] of 0% and an Activity [12] of 100%. For the same compound, the Activity [13] was 83%, the Tmax [14] was 4.98 min and the half-life [15] was 15.2 h. The half-life [16] was 15.4 h, the Activity [17] was 81% and the clearance [18] was 2.6 mL/min/kg. For the same compound, the inhibition [19] was “Active”, the Activity [20] was 23% and the Activity [21] was “Active”. For the same compound, the Cmax [22] was 345 ng/mL and the Activity [23] was 2.8%.
